Test results taken from ChEMBL document CHEMBL4396879, “Conjugation of Short Peptides to Dibenzodiazepinone-Type Muscarinic Acetylcholine Receptor Ligands Determines M2R Selectivity” (J Med Chem, 2019).

How the values were obtained:
[1] = Stability of the compound in human plasma used as 1:2 ratio of plasma to pH 7.4 PBS assessed as intact compound at 100 uM incubated for 6 hr […]; assay type: ADME, cell-free; conditions: plasma diluted with PBS (1:2), read-out: Stability
[2] = molecular target: Muscarinic acetylcholine receptors; M1 & M2 (Homo sapiens) (UniProt P11229+P08172); experiment: Selectivity ratio of Ki for human muscarinic M1 receptor expressed in CHO-K9 cells to Ki for human muscarinic M2 receptor expressed in CHO-K9 cells; assay type: cell-based
Procedure, shortened: (§1)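 Ratio of mean Ki values. Each Ki came from an individual [3H]NMS competition experiment at the given CHO-hMxR subtype, converting IC50 to Ki by Cheng-Prusoff before averaging.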

[3] = Stability of the compound in human plasma:PBS of pH 7.4 (1:2) assessed as intact compound at 100 uM incubated for 1 hr by LC-MS analysis; assay type: ADME, cell-free; conditions: plasma diluted with PBS (1:2), read-out: Stability
Procedure, shortened: (§2)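 Compound added at 100 μM (from 5 mM stock in acetonitrile/0.04% TFA 3:7) to heparinized human plasma/PBS pH 7.4 (1:2 v/v) with 10 μM 1-methyl-D-tryptophan as internal standard. Incubated shaking at 37 °C in triplicate. Aliquots were EtOH/acetonitrile-precipitated and analysed by RP-HPLC at 220 nm, with recovery correction against four-point calibrations.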

[4] = molecular target: T1, Muscarinic acetylcholine receptor M1 (Homo sapiens, UniProt P11229); experiment: Displacement of [3H]-NMS from human muscarinic M1 receptor expressed in CHO-K9 cells after 3 hrs by microbeta2 scintillation counting method; assay type: cell-based
T1 sequence (P11229 whole entry): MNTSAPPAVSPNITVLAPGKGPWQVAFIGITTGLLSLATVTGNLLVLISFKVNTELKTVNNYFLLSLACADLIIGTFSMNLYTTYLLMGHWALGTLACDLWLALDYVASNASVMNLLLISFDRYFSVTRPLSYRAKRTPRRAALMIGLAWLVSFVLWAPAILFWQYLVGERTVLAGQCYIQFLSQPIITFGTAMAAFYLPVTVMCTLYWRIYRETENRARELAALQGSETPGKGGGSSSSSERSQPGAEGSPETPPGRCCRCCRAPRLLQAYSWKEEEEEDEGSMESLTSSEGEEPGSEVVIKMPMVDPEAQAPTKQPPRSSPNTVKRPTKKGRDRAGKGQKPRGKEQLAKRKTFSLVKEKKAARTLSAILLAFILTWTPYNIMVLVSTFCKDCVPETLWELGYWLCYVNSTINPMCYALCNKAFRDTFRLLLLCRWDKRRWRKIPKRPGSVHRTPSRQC
Procedure, shortened: (§3)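 [3H]NMS competition binding on intact CHO-hMxR cells in L15 medium with 1% BSA, 3 h at 22 ± 1 °C with gentle shaking. [3H]NMS was 0.2 nM (M1, M2, M3), 0.1 nM (M4) or 0.3 nM (M5). […] Cells were lysed in urea/acetic acid/Triton and counted by liquid scintillation. Ki from Cheng-Prusoff. Triplicates, ≥3 experiments.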

[5] = Stability of the compound in human plasma used as 1:2 ratio of plasma to pH 7.4 PBS assessed as intact compound at 100 uM incubated for 48 hr by LC-MS analysis; assay type: ADME, cell-free; conditions: plasma diluted with PBS (1:2), read-out: Stability; procedure, shortened: as §2
[6] = molecular target: T2, Muscarinic acetylcholine receptor M5 (Homo sapiens, UniProt P08912); experiment: Displacement of [3H]-NMS from human muscarinic M5 receptor expressed in CHO-K9 cells after 3 hrs by microbeta2 scintillation counting method; assay type: cell-based; procedure, shortened: as §3
T2 sequence (P08912 whole entry): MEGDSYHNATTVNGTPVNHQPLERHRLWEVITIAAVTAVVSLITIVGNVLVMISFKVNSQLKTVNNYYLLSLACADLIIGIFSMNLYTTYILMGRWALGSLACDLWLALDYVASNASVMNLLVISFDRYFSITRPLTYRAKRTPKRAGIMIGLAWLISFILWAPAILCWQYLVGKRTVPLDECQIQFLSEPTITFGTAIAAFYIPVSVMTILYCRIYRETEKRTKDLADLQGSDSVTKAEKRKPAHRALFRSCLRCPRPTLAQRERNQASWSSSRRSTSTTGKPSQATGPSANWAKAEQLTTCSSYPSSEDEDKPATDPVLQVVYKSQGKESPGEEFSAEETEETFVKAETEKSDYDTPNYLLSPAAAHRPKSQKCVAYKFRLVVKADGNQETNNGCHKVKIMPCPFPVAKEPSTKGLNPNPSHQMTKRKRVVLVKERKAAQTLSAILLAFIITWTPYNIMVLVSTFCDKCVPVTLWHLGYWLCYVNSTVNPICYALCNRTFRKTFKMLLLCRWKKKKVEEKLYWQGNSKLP

[7] = Stability of the compound in human plasma used as 1:2 ratio of plasma to pH 7.4 PBS assessed as intact compound at 100 uM incubated for 24 hr […]; assay type: ADME, cell-free; conditions: plasma diluted with PBS (1:2), read-out: Stability
[8] = molecular target: Muscarinic acetylcholine receptors; M2 & M3 (Homo sapiens) (UniProt P20309+P08172); experiment: Selectivity ratio of Ki for human muscarinic M3 receptor expressed in CHO-K9 cells to Ki for human muscarinic M2 receptor expressed in CHO-K9 cells; assay type: cell-based; procedure, shortened: as §1
[9] = molecular target: Muscarinic acetylcholine receptor M3 (Homo sapiens, UniProt P20309); experiment: Displacement of [3H]-NMS from human muscarinic M3 receptor expressed in CHO-K9 cells after 3 hrs by microbeta2 scintillation counting method; assay type: cell-based; procedure, shortened: as §3
[10] = molecular target: T3, Muscarinic acetylcholine receptor M2 (Homo sapiens) (UniProt P08172); experiment: Competitive displacement of [3H]-NMS from human muscarinic M2 receptor expressed in CHO-K9 cells using 2 nM [3H]-NMS after 3 hrs by microbeta2 scintillation counting method relative to control; assay type: cell-based
T3 sequence (whole entry): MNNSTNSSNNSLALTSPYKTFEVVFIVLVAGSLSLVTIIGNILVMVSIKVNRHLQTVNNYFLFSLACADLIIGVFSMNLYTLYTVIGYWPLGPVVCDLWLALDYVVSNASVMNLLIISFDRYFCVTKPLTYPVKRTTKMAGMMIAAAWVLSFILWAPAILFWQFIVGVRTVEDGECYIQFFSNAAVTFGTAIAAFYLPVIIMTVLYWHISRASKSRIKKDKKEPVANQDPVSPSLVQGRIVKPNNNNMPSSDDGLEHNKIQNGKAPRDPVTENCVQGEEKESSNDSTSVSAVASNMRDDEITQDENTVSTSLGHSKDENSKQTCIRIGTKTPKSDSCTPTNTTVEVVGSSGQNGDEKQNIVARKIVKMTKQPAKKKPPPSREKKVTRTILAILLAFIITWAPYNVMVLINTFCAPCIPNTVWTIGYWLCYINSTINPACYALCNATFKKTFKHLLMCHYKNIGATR
Procedure, shortened: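 Intact CHO-hM2R cells incubated at 22 °C with a high [3H]NMS concentration (2 nM). […] Curves were fitted by four-parameter logistic fits. Mean ± SEM from ≥4 experiments in triplicate.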

[11] = molecular target: T4, Muscarinic acetylcholine receptor M2 (Homo sapiens, UniProt P08172); experiment: Competitive displacement of [3H]-NMS from human muscarinic M2 receptor expressed in CHO-K9 cells using 0.2 nM [3H]-NMS after 3 hrs by microbeta2 scintillation counting method; assay type: cell-based
T4 sequence (P08172 whole entry): T3 sequence (whole entry)
Procedure, shortened: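 Intact CHO-hM2R cells (90-100% confluent) incubated 3 h at 22 ± 1 °C in L15 medium with 1% BSA and 0.2 nM [3H]NMS. […] Cells were lysed in urea/acetic acid/Triton-X-100 and radioactivity was counted. Ki via Cheng-Prusoff.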

Sequence of Muscarinic acetylcholine receptor M3 (P20309 whole entry): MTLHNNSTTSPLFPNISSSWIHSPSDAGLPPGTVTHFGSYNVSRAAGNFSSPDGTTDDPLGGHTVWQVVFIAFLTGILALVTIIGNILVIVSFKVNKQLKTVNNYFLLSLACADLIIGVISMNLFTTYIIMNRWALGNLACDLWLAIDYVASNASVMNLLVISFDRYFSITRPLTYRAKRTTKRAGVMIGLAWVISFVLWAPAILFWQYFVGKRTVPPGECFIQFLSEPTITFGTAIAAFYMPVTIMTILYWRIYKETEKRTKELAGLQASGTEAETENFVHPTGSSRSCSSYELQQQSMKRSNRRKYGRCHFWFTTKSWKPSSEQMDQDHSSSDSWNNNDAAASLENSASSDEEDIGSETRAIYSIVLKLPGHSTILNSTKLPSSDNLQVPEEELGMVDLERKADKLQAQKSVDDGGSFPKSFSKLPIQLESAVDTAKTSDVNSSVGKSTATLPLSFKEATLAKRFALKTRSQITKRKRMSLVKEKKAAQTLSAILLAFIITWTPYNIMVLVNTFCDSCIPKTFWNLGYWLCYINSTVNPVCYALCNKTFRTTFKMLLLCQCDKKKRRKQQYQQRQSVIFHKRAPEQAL

remaining at 6 h, 100 µM [1] [%] | Ratio Ki [2] | remaining at 1 h, 100 µM [3] [%] | Ki [4] [nM] | remaining at 48 h, 100 µM [5] [%] | Ki [6] [nM] | remaining at 24 h, 100 µM [7] [%] | Ratio Ki [8] | Ki [9] [nM] | Activity [10] [%] | IC50 [11] [nM] | Ki [11] [nM] | SMILES
> 99 | 49 | 99 | 41.7 | > 99 | 427 | > 99 | 6500 | 6760 | > 95 | 3.31 | 1.07 | CC(=O)N[C@@H](CCCCN)C(=O)N[C@@H](CCCNC(=N)N)C(=O)NCCCCC1CCN(CC(=O)N2c3ccccc3NC(=O)c3ccccc32)CC1
> 99 | 45 | > 99 | 2.29 | > 99 | 295 | > 99 | 1800 | 110 | > 95 | 0.191 | 0.0631 | CC(=O)N[C@@H](CCCCN)C(=O)N[C@@H](C)C(=O)N[C@@H](CCCNC(=N)N)C(=O)NCCN1CCN(CCCCC2CCN(CC(=O)N3c4ccccc4NC(=O)c4ccccc43)CC2)CC1
